Laboratory results as given in ChEMBL document CHEMBL1275299, “Synthesis and anti-inflammatory activity of derivatives of coumarino-lignoid, cleomiscosin A and its methyl ether” (2010).

Assays:
Assay type in all cases: functional
[1] = Antiinflammatory activity in Swiss albino mouse macrophage assessed as inhibition of LPS-induced IL-6 production at 1 ug/ml treated 30 mins before LPS challenge measured after 24 hrs by ELISA
Summary of the method: (§1)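 Peritoneal macrophages from 8-week-old female Swiss albino mice, elicited by i.p. 1% peptone (1 mL) 3 days before harvest and collected by PBS (pH 7.4) lavage, were used at 2 × 10^6 live cells/mL. Cells were kept in RPMI 1640 with 10% heat-inactivated FCS and penicillin/streptomycin at 37 °C, 5% CO2. Adherent cells were kept after 2 h. Compounds were given in DMSO, with a DMSO vehicle control. LPS was 0.5 µg/mL. Cytokines were measured in supernatants by mouse sandwich ELISA kits. n = 4, Student t-test versus vehicle.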

[2] = Antiinflammatory activity in Swiss albino mouse macrophage assessed as inhibition of LPS-induced IL-6 production at 10 ug/ml treated 30 mins before LPS challenge measured after 24 hrs by ELISA; summary of the method: as §1
[3] = Antiinflammatory activity in Swiss albino mouse macrophage assessed as inhibition of LPS-induced TNFalpha production at 1 ug/ml treated 30 mins before LPS challenge measured after 24 hrs by ELISA; summary of the method: as §1
[4] = Antiinflammatory activity in Swiss albino mouse macrophage assessed as inhibition of LPS-induced IL1-beta production at 10 ug/ml treated 30 mins before LPS challenge measured after 24 hrs by ELISA; summary of the method: as §1
[5] = Antiinflammatory activity in Swiss albino mouse macrophage assessed as inhibition of LPS-induced IL1-beta production at 1 ug/ml treated 30 mins before LPS challenge measured after 24 hrs by ELISA; summary of the method: as §1
[6] = Antiinflammatory activity in Swiss albino mouse macrophage assessed as inhibition of LPS-induced TNFalpha production at 10 ug/ml treated 30 mins before LPS challenge measured after 24 hrs by ELISA; summary of the method: as §1

SMILES: COc1cc([C@H]2Oc3c(OC)c([N+](=O)[O-])c4ccc(=O)oc4c3O[C@@H]2CO)c([N+](=O)[O-])cc1OC
- inhibition at 1 µg/mL [1]: 86.4%
- inhibition at 10 µg/mL [2]: 80.2%
- inhibition at 1 µg/mL [3]: 76.6%
- inhibition at 10 µg/mL [4]: 70.2%
- inhibition at 1 µg/mL [5]: 72%
- inhibition at 10 µg/mL [6]: 78%

SMILES: COc1ccc([C@H]2Oc3c(OC)c(Cl)c4ccc(=O)oc4c3O[C@@H]2CO)cc1OC
- inhibition at 1 µg/mL [1]: 57.5%
- inhibition at 10 µg/mL [2]: 56.2%
- inhibition at 1 µg/mL [3]: 50.2%
- inhibition at 10 µg/mL [4]: 40.1%
- inhibition at 1 µg/mL [5]: 59.2%
- inhibition at 10 µg/mL [6]: 49.6%

SMILES: COc1ccc([C@H]2Oc3c(OC)c(Br)c4ccc(=O)oc4c3O[C@@H]2CO)cc1OC
- inhibition at 1 µg/mL [1]: 59.8%
- inhibition at 10 µg/mL [2]: 60%
- inhibition at 1 µg/mL [3]: 44.8%
- inhibition at 10 µg/mL [4]: 44.7%
- inhibition at 1 µg/mL [5]: 50.1%
- inhibition at 10 µg/mL [6]: 42%

SMILES: COc1cc([C@H]2Oc3c(OC)c(Br)c4ccc(=O)oc4c3O[C@@H]2COC(C)=O)ccc1O
- inhibition at 1 µg/mL [1]: 60.2%
- inhibition at 10 µg/mL [2]: 52.5%
- inhibition at 1 µg/mL [3]: 54.5%
- inhibition at 10 µg/mL [4]: 58.8%
- inhibition at 1 µg/mL [5]: 55.3%
- inhibition at 10 µg/mL [6]: 54.2%

SMILES: COc1cc([C@H]2Oc3c(OC)c([N+](=O)[O-])c4ccc(=O)oc4c3O[C@@H]2CO[N+](=O)[O-])c([N+](=O)[O-])cc1OC
- inhibition at 1 µg/mL [1]: 81.4%
- inhibition at 10 µg/mL [2]: 79%
- inhibition at 1 µg/mL [3]: 64.8%
- inhibition at 10 µg/mL [4]: 53.3%
- inhibition at 1 µg/mL [5]: 59.1%
- inhibition at 10 µg/mL [6]: 60.6%

SMILES: COc1cc([C@H]2Oc3c(OC)c([N+](=O)[O-])c4ccc(=O)oc4c3O[C@@H]2COC(C)=O)ccc1OC(C)=O
- inhibition at 1 µg/mL [1]: 87.2%
- inhibition at 10 µg/mL [2]: 82%
- inhibition at 1 µg/mL [3]: 70.5%
- inhibition at 10 µg/mL [4]: 65.3%
- inhibition at 1 µg/mL [5]: 70.4%
- inhibition at 10 µg/mL [6]: 67.8%

SMILES: O=C(O)Cc1ccccc1Nc1c(Cl)cccc1Cl [DICLOFENAC SODIUM]
- inhibition at 1 µg/mL [1]: 51.1%
- inhibition at 1 µg/mL [3]: 46.5%
- inhibition at 1 µg/mL [5]: 38.5%

SMILES: COc1cc([C@H]2Oc3c(OC)cc4ccc(=O)oc4c3O[C@@H]2COC(C)=O)ccc1O [DURANTIN A]
- inhibition at 1 µg/mL [1]: 81.9%
- inhibition at 10 µg/mL [2]: 78.3%
- inhibition at 1 µg/mL [3]: 73.3%
- inhibition at 10 µg/mL [4]: 74.8%
- inhibition at 1 µg/mL [5]: 109%
- inhibition at 10 µg/mL [6]: 76.2%
